Source: ChEMBL document CHEMBL1134783, “N-Arylsulfonylindole derivatives as serotonin 5-HT(6) receptor ligands” (J Med Chem, 2001)

target: 5-hydroxytryptamine receptor 1D (Homo sapiens, UniProt P28221); assay: Binding affinity against 5-hydroxytryptamine 1D receptor in CHO cells using [3H]5-HT as radioligand; type: cell-based
Sequence (P28221 whole entry): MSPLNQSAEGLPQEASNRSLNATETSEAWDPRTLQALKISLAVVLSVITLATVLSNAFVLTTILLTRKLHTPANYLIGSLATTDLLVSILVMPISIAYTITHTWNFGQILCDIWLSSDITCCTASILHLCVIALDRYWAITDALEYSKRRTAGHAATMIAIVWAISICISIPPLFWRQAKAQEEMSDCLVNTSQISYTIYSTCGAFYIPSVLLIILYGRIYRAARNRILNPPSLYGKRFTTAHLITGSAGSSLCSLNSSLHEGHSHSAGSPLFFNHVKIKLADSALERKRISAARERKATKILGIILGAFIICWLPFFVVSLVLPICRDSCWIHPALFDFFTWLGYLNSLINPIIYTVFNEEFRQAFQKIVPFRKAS

SMILES | Ki [nM]
CN(C)CCc1cn(S(=O)(=O)c2ccccc2)c2ccccc12 | 510
CN(C)CCc1cn(C(=O)c2ccccc2)c2ccc(O)cc12 | 180
CN(C)CCc1cccc2c1ccn2S(=O)(=O)c1ccccc1 | 9.3
COc1ccc2c(c1)c(CCN(C)C)cn2S(=O)(=O)c1ccccc1 | 720
NCCc1cccc2c1ccn2S(=O)(=O)c1ccccc1 | 4.5
Cc1ccc(S(=O)(=O)n2cc3c4c(cccc42)[C@H](O)[C@@H](N(C)C)C3)cc1 | 3900
CN(C)CCc1cccc2c1cc(C(=O)c1ccccc1)n2S(=O)(=O)c1ccccc1 | 98
CCOC(=O)c1[nH]c2ccccc2c1CCN(C)C | 330

target: T1, 5-hydroxytryptamine receptor 1F (Homo sapiens, UniProt P30939); assay: Binding affinity against 5-hydroxytryptamine 1F receptor in CHO cells using [3H]5-HT radioligand; type: cell-based
T1 sequence (P30939 whole entry): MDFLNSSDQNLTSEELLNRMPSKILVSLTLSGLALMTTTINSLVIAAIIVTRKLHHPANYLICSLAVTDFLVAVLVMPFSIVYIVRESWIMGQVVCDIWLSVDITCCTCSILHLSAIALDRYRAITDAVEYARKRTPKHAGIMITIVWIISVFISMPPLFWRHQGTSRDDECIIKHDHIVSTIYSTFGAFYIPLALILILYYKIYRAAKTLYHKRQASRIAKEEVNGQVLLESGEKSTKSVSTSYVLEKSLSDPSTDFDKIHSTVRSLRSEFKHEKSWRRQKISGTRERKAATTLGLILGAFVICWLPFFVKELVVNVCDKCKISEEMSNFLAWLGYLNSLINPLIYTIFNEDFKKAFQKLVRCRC

SMILES | Ki [nM]
CN(C)CCc1cn(S(=O)(=O)c2ccccc2)c2ccccc12 | 770
CN(C)CCc1cccc2c1ccn2S(=O)(=O)c1ccccc1 | 3.9
COc1ccc2c(c1)c(CCN(C)C)cn2S(=O)(=O)c1ccccc1 | 2500
NCCc1cccc2c1ccn2S(=O)(=O)c1ccccc1 | 47
CN(C)CCc1cccc2c1cc(C(=O)c1ccccc1)n2S(=O)(=O)c1ccccc1 | 570
CCOC(=O)c1[nH]c2ccccc2c1CCN(C)C | 2000

target: 5-hydroxytryptamine receptor 2A (Rattus norvegicus, UniProt P14842); assay: Binding affinity for 5-hydroxytryptamine 2 receptor of rat cortical membrane using [3H]DOB radioligand
Sequence (P14842 whole entry): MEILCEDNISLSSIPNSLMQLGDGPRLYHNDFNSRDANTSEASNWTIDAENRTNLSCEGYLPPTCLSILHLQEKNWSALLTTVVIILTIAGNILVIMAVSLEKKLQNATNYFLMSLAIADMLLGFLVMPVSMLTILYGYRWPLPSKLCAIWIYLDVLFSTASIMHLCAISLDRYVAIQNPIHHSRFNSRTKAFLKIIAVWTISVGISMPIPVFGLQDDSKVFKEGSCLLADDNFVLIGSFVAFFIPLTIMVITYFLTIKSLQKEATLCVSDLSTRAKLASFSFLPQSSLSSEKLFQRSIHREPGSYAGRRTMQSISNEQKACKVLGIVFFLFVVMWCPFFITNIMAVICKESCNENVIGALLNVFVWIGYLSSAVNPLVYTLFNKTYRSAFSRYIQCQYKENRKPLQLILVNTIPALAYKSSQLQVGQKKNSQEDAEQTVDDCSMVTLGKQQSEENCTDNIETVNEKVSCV

SMILES | Ki [nM]
CN(C)CCc1cn(S(=O)(=O)c2ccccc2)c2ccccc12 | 84
CN(C)CCc1cn(C(=O)c2ccccc2)c2ccc(O)cc12 | 200
CN(C)CCc1cccc2c1ccn2S(=O)(=O)c1ccccc1 | 18
COc1ccc2c(c1)c(CCN(C)C)cn2S(=O)(=O)c1ccccc1 | 65
NCCc1cccc2c1ccn2S(=O)(=O)c1ccccc1 | 4.8
Cc1ccc(S(=O)(=O)n2cc3c4c(cccc42)[C@H](O)[C@@H](N(C)C)C3)cc1 | 320
CN(C)CCc1cccc2c1cc(C(=O)c1ccccc1)n2S(=O)(=O)c1ccccc1 | 6.6
CCOC(=O)c1[nH]c2ccccc2c1CCN(C)C | 130

target: 5-hydroxytryptamine receptor 1B (Homo sapiens, UniProt P28222); assay: Binding affinity against 5-hydroxytryptamine 1B receptor in CHO cells using [3H]5-HT as radioligand; type: cell-based
Sequence (P28222 whole entry): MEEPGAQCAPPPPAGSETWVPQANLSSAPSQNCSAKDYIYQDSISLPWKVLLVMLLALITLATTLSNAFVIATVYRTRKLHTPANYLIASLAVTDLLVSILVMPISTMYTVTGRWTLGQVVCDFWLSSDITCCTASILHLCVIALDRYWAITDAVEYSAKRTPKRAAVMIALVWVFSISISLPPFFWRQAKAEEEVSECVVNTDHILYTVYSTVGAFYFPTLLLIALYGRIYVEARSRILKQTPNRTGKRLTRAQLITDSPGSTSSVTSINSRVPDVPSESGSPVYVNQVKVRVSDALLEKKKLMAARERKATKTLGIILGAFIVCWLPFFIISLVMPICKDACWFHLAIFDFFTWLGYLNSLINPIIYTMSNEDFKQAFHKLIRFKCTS

SMILES | Ki [nM]
CN(C)CCc1cn(S(=O)(=O)c2ccccc2)c2ccccc12 | 2300
CN(C)CCc1cn(C(=O)c2ccccc2)c2ccc(O)cc12 | 420
CN(C)CCc1cccc2c1ccn2S(=O)(=O)c1ccccc1 | 11
COc1ccc2c(c1)c(CCN(C)C)cn2S(=O)(=O)c1ccccc1 | 2200
NCCc1cccc2c1ccn2S(=O)(=O)c1ccccc1 | 6.5
Cc1ccc(S(=O)(=O)n2cc3c4c(cccc42)[C@H](O)[C@@H](N(C)C)C3)cc1 | 3100
CN(C)CCc1cccc2c1cc(C(=O)c1ccccc1)n2S(=O)(=O)c1ccccc1 | 190
CCOC(=O)c1[nH]c2ccccc2c1CCN(C)C | 910

target: T2, 5-hydroxytryptamine receptor 6 (Homo sapiens, UniProt P50406); assay: Binding affinity as displacement of [3H]5-HT binding to 5-hydroxytryptamine 6 receptor in HeLa cells; type: cell-based
T2 sequence (P50406 whole entry): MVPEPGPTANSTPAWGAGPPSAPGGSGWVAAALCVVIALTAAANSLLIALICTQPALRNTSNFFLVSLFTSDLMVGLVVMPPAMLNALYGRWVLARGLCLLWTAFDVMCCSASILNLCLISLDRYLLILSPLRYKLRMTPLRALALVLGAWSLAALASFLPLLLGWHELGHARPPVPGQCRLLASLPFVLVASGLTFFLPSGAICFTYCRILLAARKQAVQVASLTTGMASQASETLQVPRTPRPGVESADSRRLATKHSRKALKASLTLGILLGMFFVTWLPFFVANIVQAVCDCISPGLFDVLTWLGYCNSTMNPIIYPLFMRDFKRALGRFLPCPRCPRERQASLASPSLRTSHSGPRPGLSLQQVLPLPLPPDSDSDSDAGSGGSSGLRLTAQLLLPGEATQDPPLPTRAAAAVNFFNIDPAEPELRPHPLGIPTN
How it was run: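 Membranes from HeLa cells stably expressing cloned human 5-HT6 receptor, in 50 mM Tris with 0.03% ascorbic acid, pH 7.6. […] Nonspecific binding defined by 10 µM 5-HT. Filtration, then scintillation counting. One-site fit gave IC50, converted to Ki by Cheng-Prusoff. Geometric mean of ≥3 independent duplicate runs.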

SMILES | Ki [nM]
CN(C)CCCc1cccc2c1ccn2S(=O)(=O)c1ccccc1 | 7.9

target: T3, D(4) dopamine receptor (Homo sapiens, UniProt P21917); assay: Binding affinity against dopamine receptor D4 cloned in HEK 293 cells using [3H]spiperone radioligand; type: cell-based, HEK293
T3 sequence (P21917 whole entry): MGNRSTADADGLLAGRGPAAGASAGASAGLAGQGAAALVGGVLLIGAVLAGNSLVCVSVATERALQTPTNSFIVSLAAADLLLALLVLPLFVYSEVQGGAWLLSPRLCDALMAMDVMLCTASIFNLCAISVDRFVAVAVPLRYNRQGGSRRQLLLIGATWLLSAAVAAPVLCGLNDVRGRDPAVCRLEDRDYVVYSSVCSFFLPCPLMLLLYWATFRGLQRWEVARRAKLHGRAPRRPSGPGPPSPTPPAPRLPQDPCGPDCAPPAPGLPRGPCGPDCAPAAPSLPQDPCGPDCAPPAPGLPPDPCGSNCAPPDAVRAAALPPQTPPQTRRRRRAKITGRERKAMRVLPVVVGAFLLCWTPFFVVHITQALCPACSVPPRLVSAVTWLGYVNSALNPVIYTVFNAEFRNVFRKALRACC

SMILES | Ki [nM]
CN(C)CCc1cn(S(=O)(=O)c2ccccc2)c2ccccc12 | > 3200
CN(C)CCc1cn(C(=O)c2ccccc2)c2ccc(O)cc12 | > 3900
CN(C)CCc1cccc2c1ccn2S(=O)(=O)c1ccccc1 | > 3200
COc1ccc2c(c1)c(CCN(C)C)cn2S(=O)(=O)c1ccccc1 | > 3200
NCCc1cccc2c1ccn2S(=O)(=O)c1ccccc1 | > 3200
Cc1ccc(S(=O)(=O)n2cc3c4c(cccc42)[C@H](O)[C@@H](N(C)C)C3)cc1 | > 3200
CN(C)CCc1cccc2c1cc(C(=O)c1ccccc1)n2S(=O)(=O)c1ccccc1 | > 3200
CCOC(=O)c1[nH]c2ccccc2c1CCN(C)C | 1600

target: 5-hydroxytryptamine receptor 5A (Rattus norvegicus, UniProt P35364); assay: Binding affinity against 5-hydroxytryptamine 5A receptor in HEK 293 cells was determined using [3H]LSD as radioligand; type: cell-based, HEK293
Sequence (P35364 whole entry): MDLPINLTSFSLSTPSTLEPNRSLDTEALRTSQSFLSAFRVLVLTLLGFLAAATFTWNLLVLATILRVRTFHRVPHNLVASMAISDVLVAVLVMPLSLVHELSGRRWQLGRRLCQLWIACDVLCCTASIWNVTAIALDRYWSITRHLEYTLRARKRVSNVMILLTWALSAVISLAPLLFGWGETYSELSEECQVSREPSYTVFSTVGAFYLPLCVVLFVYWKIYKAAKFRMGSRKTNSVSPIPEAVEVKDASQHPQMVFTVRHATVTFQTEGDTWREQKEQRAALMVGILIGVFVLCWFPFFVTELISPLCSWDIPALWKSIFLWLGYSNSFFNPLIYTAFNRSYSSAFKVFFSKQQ

SMILES | Ki [nM]
CN(C)CCc1cn(S(=O)(=O)c2ccccc2)c2ccccc12 | 4000
CN(C)CCc1cn(C(=O)c2ccccc2)c2ccc(O)cc12 | 4500
CN(C)CCc1cccc2c1ccn2S(=O)(=O)c1ccccc1 | 3400
COc1ccc2c(c1)c(CCN(C)C)cn2S(=O)(=O)c1ccccc1 | > 5000
NCCc1cccc2c1ccn2S(=O)(=O)c1ccccc1 | 1200
Cc1ccc(S(=O)(=O)n2cc3c4c(cccc42)[C@H](O)[C@@H](N(C)C)C3)cc1 | > 6400
CN(C)CCc1cccc2c1cc(C(=O)c1ccccc1)n2S(=O)(=O)c1ccccc1 | 1600

target: D(3) dopamine receptor (Homo sapiens, UniProt P35462); assay: Binding affinity against dopamine receptor D3 in HEK 293 cells using [3H]spiperone radioligand; type: cell-based, HEK293
Sequence (P35462 whole entry): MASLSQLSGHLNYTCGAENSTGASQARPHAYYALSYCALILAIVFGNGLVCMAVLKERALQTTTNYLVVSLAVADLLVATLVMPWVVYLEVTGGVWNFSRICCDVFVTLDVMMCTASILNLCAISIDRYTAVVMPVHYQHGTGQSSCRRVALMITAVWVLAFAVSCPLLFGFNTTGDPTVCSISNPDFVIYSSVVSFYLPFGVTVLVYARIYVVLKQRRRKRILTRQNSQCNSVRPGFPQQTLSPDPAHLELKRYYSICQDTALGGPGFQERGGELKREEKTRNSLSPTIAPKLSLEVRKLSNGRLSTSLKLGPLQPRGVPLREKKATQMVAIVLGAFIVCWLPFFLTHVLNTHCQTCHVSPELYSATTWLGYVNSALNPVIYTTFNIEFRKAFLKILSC

SMILES | Ki [nM]
CN(C)CCc1cn(S(=O)(=O)c2ccccc2)c2ccccc12 | 23
CN(C)CCc1cn(C(=O)c2ccccc2)c2ccc(O)cc12 | > 3500
CN(C)CCc1cccc2c1ccn2S(=O)(=O)c1ccccc1 | 300
COc1ccc2c(c1)c(CCN(C)C)cn2S(=O)(=O)c1ccccc1 | 80
NCCc1cccc2c1ccn2S(=O)(=O)c1ccccc1 | 940
Cc1ccc(S(=O)(=O)n2cc3c4c(cccc42)[C@H](O)[C@@H](N(C)C)C3)cc1 | 3700
CN(C)CCc1cccc2c1cc(C(=O)c1ccccc1)n2S(=O)(=O)c1ccccc1 | 66
CCOC(=O)c1[nH]c2ccccc2c1CCN(C)C | 110

target: T2, 5-hydroxytryptamine receptor 6; assay: Binding affinity as displacement of [3H]5-HT binding to 5-hydroxytryptamine 6 receptor in HeLa cells.; type: cell-based
How it was run: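 Human 5-HT6 stably expressed in HeLa cells; washed membranes in 50 mM Tris, 0.03% ascorbic acid, pH 7.6. Nonspecific binding defined with 10 µM 5-HT. Filtration and scintillation counting; one-site fit gave IC50, converted to Ki by Cheng-Prusoff. Geometric mean of ≥3 experiments, each in duplicate.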

SMILES | Ki [nM]
CN(C)CCc1cn(S(=O)(=O)c2ccccc2)c2ccccc12 | 2.9
CO[C@H]1c2cccc3c2c(cn3S(=O)(=O)c2ccc(C)cc2)C[C@@H]1N(C)C | 130
COc1ccc2[nH]c(C)c(CCN(C)C)c2c1 | 89
CN(C)CCc1cn(S(=O)(=O)c2ccccc2)c2ccc(OCc3ccccc3)cc12 | 320
COc1ccc2c(c1)c(CCN(C)C)cn2S(=O)(=O)c1cccc(Cl)c1 | 7.9
COc1ccc2c(c1)c(CCN(C)C)cn2S(=O)(=O)c1ccccc1Cl | 11
CN(C)CCc1cn(C(=O)c2ccccc2)c2ccc(O)cc12 | 54
CN(C)CCc1cccc2c1ccn2S(=O)(=O)c1ccccc1 | 1.5
NCCc1cccc2c1ccn2S(=O)(=O)c1ccccc1 | 2.4
Cc1ccc(S(=O)(=O)n2cc3c4c(cccc42)[C@H](O)[C@@H](N(C)C)C3)cc1 | 7.2
CN(C)CCc1cccc2c1cc(C(=O)c1ccccc1)n2S(=O)(=O)c1ccccc1 | 3
CCOC(=O)c1[nH]c2ccccc2c1CCN(C)C | 20

target: D(2) dopamine receptor (Homo sapiens, UniProt P14416); assay: Binding affinity against dopamine receptor D2 using [3H]spiperone radioligand in CHO cells; type: cell-based
Sequence (P14416 whole entry): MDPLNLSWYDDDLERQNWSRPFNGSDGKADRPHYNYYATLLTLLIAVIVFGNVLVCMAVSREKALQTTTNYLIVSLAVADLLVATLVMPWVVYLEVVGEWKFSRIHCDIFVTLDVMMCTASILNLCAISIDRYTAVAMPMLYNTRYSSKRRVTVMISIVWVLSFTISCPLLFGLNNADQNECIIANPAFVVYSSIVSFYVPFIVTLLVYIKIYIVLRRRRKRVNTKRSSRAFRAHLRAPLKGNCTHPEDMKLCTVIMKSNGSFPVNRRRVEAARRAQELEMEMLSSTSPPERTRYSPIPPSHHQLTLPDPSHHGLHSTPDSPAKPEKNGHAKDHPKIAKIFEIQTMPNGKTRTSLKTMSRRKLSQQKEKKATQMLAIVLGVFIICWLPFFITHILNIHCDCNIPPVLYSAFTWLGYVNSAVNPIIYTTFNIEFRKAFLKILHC

SMILES | Ki [nM]
CN(C)CCc1cn(S(=O)(=O)c2ccccc2)c2ccccc12 | 62
CN(C)CCc1cn(C(=O)c2ccccc2)c2ccc(O)cc12 | > 2200
CN(C)CCc1cccc2c1ccn2S(=O)(=O)c1ccccc1 | 1600
COc1ccc2c(c1)c(CCN(C)C)cn2S(=O)(=O)c1ccccc1 | 210
NCCc1cccc2c1ccn2S(=O)(=O)c1ccccc1 | > 1700
Cc1ccc(S(=O)(=O)n2cc3c4c(cccc42)[C@H](O)[C@@H](N(C)C)C3)cc1 | > 1700
CN(C)CCc1cccc2c1cc(C(=O)c1ccccc1)n2S(=O)(=O)c1ccccc1 | 750
CCOC(=O)c1[nH]c2ccccc2c1CCN(C)C | 59

target: T4, 5-hydroxytryptamine receptor 1A (Homo sapiens, UniProt P08908); assay: Binding affinity against 5-hydroxytryptamine 1A receptor in HeLa cells was determined using [3H]5-HT; type: cell-based
T4 sequence (P08908 whole entry): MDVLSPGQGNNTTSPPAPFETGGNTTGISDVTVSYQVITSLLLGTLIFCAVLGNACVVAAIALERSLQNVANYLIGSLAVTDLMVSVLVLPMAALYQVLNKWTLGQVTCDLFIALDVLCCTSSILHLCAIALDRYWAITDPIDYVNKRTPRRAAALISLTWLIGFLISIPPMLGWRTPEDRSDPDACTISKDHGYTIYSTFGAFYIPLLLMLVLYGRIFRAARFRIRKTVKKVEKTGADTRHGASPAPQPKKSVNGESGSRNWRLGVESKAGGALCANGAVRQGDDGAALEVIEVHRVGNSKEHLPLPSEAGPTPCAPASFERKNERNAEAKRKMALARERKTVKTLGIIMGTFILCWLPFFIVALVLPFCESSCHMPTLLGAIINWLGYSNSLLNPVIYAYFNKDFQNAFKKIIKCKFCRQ

SMILES | Ki [nM]
CN(C)CCc1cn(S(=O)(=O)c2ccccc2)c2ccccc12 | 520
CN(C)CCc1cn(C(=O)c2ccccc2)c2ccc(O)cc12 | 620
CN(C)CCc1cccc2c1ccn2S(=O)(=O)c1ccccc1 | 170
NCCc1cccc2c1ccn2S(=O)(=O)c1ccccc1 | 140
Cc1ccc(S(=O)(=O)n2cc3c4c(cccc42)[C@H](O)[C@@H](N(C)C)C3)cc1 | > 5600
CN(C)CCc1cccc2c1cc(C(=O)c1ccccc1)n2S(=O)(=O)c1ccccc1 | 480
CCOC(=O)c1[nH]c2ccccc2c1CCN(C)C | 1800

target: T1, 5-hydroxytryptamine receptor 1F; assay: Binding affinity against 5-hydroxytryptamine 1F receptor in CHO using [3H]5-HT radioligand

SMILES | Ki [nM]
CN(C)CCc1cn(C(=O)c2ccccc2)c2ccc(O)cc12 | 29

target: 5-hydroxytryptamine receptor 7 (Homo sapiens, UniProt P34969); assay: Binding affinity for 5-hydroxytryptamine 7 receptor human cloned receptors in CHO cells using [3H]5-HT; type: cell-based
Sequence (P34969 whole entry): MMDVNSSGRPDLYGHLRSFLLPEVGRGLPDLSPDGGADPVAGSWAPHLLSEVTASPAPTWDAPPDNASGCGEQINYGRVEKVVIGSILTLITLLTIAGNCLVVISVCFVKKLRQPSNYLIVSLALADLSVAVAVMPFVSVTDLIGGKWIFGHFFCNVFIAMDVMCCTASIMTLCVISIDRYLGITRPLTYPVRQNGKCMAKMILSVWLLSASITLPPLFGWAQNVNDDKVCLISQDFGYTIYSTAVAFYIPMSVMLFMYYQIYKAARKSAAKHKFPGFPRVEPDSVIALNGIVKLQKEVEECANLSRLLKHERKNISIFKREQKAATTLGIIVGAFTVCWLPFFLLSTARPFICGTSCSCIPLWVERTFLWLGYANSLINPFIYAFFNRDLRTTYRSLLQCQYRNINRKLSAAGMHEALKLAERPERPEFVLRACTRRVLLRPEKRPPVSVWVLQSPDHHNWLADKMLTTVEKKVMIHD

SMILES | Ki [nM]
CN(C)CCc1cn(S(=O)(=O)c2ccccc2)c2ccccc12 | 3700
CN(C)CCc1cn(C(=O)c2ccccc2)c2ccc(O)cc12 | 1600
CN(C)CCc1cccc2c1ccn2S(=O)(=O)c1ccccc1 | 460
COc1ccc2c(c1)c(CCN(C)C)cn2S(=O)(=O)c1ccccc1 | 1900
NCCc1cccc2c1ccn2S(=O)(=O)c1ccccc1 | 29
Cc1ccc(S(=O)(=O)n2cc3c4c(cccc42)[C@H](O)[C@@H](N(C)C)C3)cc1 | > 5800
CN(C)CCc1cccc2c1cc(C(=O)c1ccccc1)n2S(=O)(=O)c1ccccc1 | 1300
CCOC(=O)c1[nH]c2ccccc2c1CCN(C)C | 510
